Laboratory results from article PMC2532710 (Nucleic Acids Research, 2008).
“And” between values parts separate entries of the source, which are not always exact repeats. Equal values may be shown once.

Key:
[1] = system: RecG binding to HJ substrate; test: RecG/; design: species or system Escherichia coli
protein-free HJ DNA [2] = test: peptide/RecG band shift assay on HJ; type: binding; settings: read-out: dissociation constant (Kd) by band shift assay; peptide dimer, HJ
HJ substrate [3] = test: dissociation from HJ; type: binding
RecG/HJ complex = test: displacement of RecG from HJ DNA; type: binding, Escherichia coli; settings: 0.1 μM (WRWYCR)2
HJ substrate [4] = test: 2-AP fluorescence quenching, HJ substrate; type: binding
Method in brief: (§1)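 Substrates were annealed from oligos (boiled 5 min, slow-cooled), gel-purified on native 12% PAGE and quantified spectrophotometrically. After ≥10 min equilibration, emission was read at 330–430 nm (excitation 315 nm). Adenine-substituted spectra were subtracted, and fold decrease at 370 nm was taken versus no peptide.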

[5] = system: replication fork substrate; test: 2-AP fluorescence quenching, replication fork; type: binding
Method in brief: as §1

[6] = system: fork substrate with only the lagging strand; test: 2-AP fluorescence quenching, lagging strand fork; type: binding
Method in brief: as §1

[7] = system: fork substrate with only the leading strand; test: 2-AP fluorescence quenching, leading strand fork; type: binding
Method in brief: as §1

[8] = system: 1AP1 oligonucleotide alone (ssDNA); test: 2-AP fluorescence quenching, single oligonucleotide; type: binding
Complete fork = test: 2-AP titration Kd, complete fork; type: binding; settings: Kd ratio, n = 1
Method in brief: (§2)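 Each substrate carried 2-AP at strand 4, position 2 and was used at 0.1 μM in 20 mM Tris-HCl pH 7.8, 25 mM NaCl, 1 mM EDTA, 1.6% DMSO at 24°C. Peptide dimer added in 2-fold steps from 0.003125 μM, 3 min each. Excitation 315 nm, emission 330–430 nm. Adenine background subtracted, 365–375 nm averaged. Fc fitted by least squares to pooled 2–3 dilution series. Value given as Kd relative to HJ Kd.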

Lagging strand fork = test: 2-AP titration Kd, lagging strand fork; type: binding; settings: Kd ratio, n = 1
Method in brief: as §2

Flayed fork = test: 2-AP titration Kd, flayed fork; type: binding; settings: Kd ratio, n = 1
Method in brief: as §2

Oligo = test: 2-AP titration Kd, oligo; type: binding; settings: Kd ratio, n = 1
Method in brief: as §2

[9] = system: RecG binding to HJ substrate; settings: cited from earlier work
protein-free HJ DNA [10] = settings: cited from earlier work
RecG helicase = settings: cited from earlier work
RuvABC complex = settings: cited from earlier work
human RAD54 protein = settings: cited from earlier work
[11] = system: central thymine bases of HJ; settings: bound to HJ; cited from earlier work
[12] = system: replication fork substrates; settings: ref K. Kepple, Ph.D. Thesis, 2006; cited from earlier work

For (WRWYCR)2 (disulfide), the “mechanism of inhibition of RecG” value [1] was “competitive mechanism”, the “inhibition of RecG binding to HJ” value ([1]; 0.02 μM RecG, 0.025 μM peptide dimer, 2 nM HJ) was “strongly inhibited” and the “inhibition of RecG binding to HJ” value ([1]; 0.02 μM RecG, 0.1 μM peptide, 2 nM HJ) was “almost completely inhibited”. For the same substance, the “inhibition of RecG binding to HJ” value ([1]; 0.2 μM RecG, 0.025 μM peptide) was “only weak inhibition”, the “inhibition of RecG–DNA complexes, order of addition” value ([1]; data not shown, Saha and Segall, unpublished data) was “occurs whether the peptide is added to DNA 10 min before or after RecG” and the Kd (protein-free HJ DNA [2]) was 0.0125 µM. For the same substance, the “time for half of bound peptide to dissociate” value (HJ substrate [3]; 0.015 μM (WRWYCR)2, 1 nM labeled HJ, 0.2 μM unlabeled HJ (200X), 4°C) was “More than an hour”, the “dissociation slower than RecG” value (HJ substrate [3]; peptide vs RecG, from HJ) was “about 2 X” and the “disappearance of band with two RecG monomers per HJ” value (RecG/HJ complex) was “takes far longer to disappear”. The “quenching of four central 2-AP bases” value (HJ substrate [4]; 4-fold excess of peptide dimer over substrate) was “at least 1.6 fold”, the “fold decrease in 2-AP fluorescence at 370 nm” value (“fold decrease” below) (HJ substrate [4]; HJ-1AP1 (central base), 0.2 μM dimer, 1:1) was 1.2 fold and the “fold decrease” value (HJ substrate [4]; HJ-1AP1 (central base), 0.8 μM dimer, 4:1) was 1.6 fold. The “fold decrease” value (HJ substrate [4]; HJ-1AP1 (central base), 1.6 μM dimer, 8:1) was 1.8 fold, the “fold decrease” value (HJ substrate [4]; HJ-3AP1 (central base), 0.2 μM dimer, 1:1) was 1.3 fold and the “fold decrease” value (HJ substrate [4]; HJ-3AP1 (central base), 0.8 μM dimer, 4:1) was 2.0 fold. For the same substance, the “fold decrease” value (HJ substrate [4]; HJ-3AP1 (central base), 1.6 μM dimer, 8:1) was 2.2 fold, the “fold decrease” value (HJ substrate [4]; HJ-3AP2, 0.2 μM dimer, 1:1) was 1.0 fold and the “fold decrease” value (HJ substrate [4]; HJ-4AP1 (central base), 0.2 μM dimer, 1:1) was 1.2 fold. The “fold decrease” value (HJ substrate [4]; HJ-4AP1 (central base), 0.8 μM dimer, 4:1) was 1.9 fold, the “fold decrease” value (HJ substrate [4]; HJ-4AP1 (central base), 1.6 μM dimer, 8:1) was 1.8 fold and the “fold decrease” value (HJ substrate [4]; HJ-4AP2 (central base), 0.05 μM dimer, 0.25:1) was 1.0 fold. The “fold decrease” value (HJ substrate [4]; HJ-4AP2 (central base), 0.2 μM dimer, 1:1) was 1.2 fold, the “fold decrease” value (HJ substrate [4]; HJ-4AP2 (central base), 0.8 μM dimer, 4:1) was 2 fold and 2.0 fold and the “fold decrease” value (HJ substrate [4]; HJ-4AP2 (central base), 1.6 μM dimer, 8:1) was 2.2 fold. For the same substance, the “fold decrease” value (HJ substrate [4]; HJ-4AP3, 0.05 μM dimer, 0.25:1) was 1.0 fold, the “fold decrease” value (HJ substrate [4]; HJ-4AP3, 0.2 μM dimer, 1:1) was 1.2 fold and the “fold decrease” value (HJ substrate [4]; HJ-4AP4, 0.05 μM dimer, 0.25:1) was 1.0 fold. For the same substance, the “fold decrease” value (HJ substrate [4]; HJ-4AP4, 0.2 μM dimer, 1:1) was 1.0 fold, the “fold decrease” value (HJ substrate [4]; HJ-4AP4, 0.8 μM dimer, 4:1) was 1.2 fold and the “fold decrease” value (HJ substrate [4]; HJ-4AP4, 1.6 μM dimer, 8:1) was 1.2 fold. The “quenching of 2-AP in the center of HJ and replication forks” value (HJ substrate [4]; center of both HJ and replication forks) was “quench the fluorescence of 2-AP bases”, the “quenching of central bases, preliminary set” value (HJ substrate [4]; the eighth central base, Boldt and Segall, unpublished data, preliminary) was 1.6 X and the “fold decrease” value ([5]; Fork-1AP1 (central base), 0.05 μM dimer, 0.25:1) was 1.0 fold. For the same substance, the “fold decrease” value ([5]; Fork-1AP1 (central base), 0.2 μM dimer, 1:1) was 1.0 fold, the “fold decrease” value ([5]; Fork-1AP1 (central base), 0.8 μM dimer, 4:1) was 1.2 fold and the “fold decrease” value ([5]; Fork-3AP2, 0.2 μM dimer, 1:1) was 1.0 fold. For the same substance, the “fold decrease” value ([5]; Fork-3AP2, 1.6 μM dimer, 8:1) was 1.2 fold, the “fold decrease” value ([5]; Fork-4AP1 (central base), 0.05 μM dimer, 0.25:1) was 1.0 fold and the “fold decrease” value ([5]; Fork-4AP1 (central base), 1.6 μM dimer, 8:1) was 1.7 fold. The “fold decrease” value ([5]; Fork-4AP2 (central base), 0.05 μM dimer, 0.25:1) was 1.0 fold, the “fold decrease” value ([5]; Fork-4AP2 (central base), 0.2 μM dimer, 1:1) was 1.0 fold and the “fold decrease” value ([5]; Fork-4AP3, 0.05 μM dimer, 0.25:1) was 1.0 fold. For the same substance, the “fold decrease” value ([5]; Fork-4AP3, 0.2 μM dimer, 1:1) was 1.0 fold, the “fold decrease” value ([5]; Fork-4AP3, 0.8 μM dimer, 4:1) was 1.2 fold and the “fold decrease” value ([5]; Fork-4AP4, 0.05 μM dimer, 0.25:1) was 1.0 fold. The “fold decrease” value ([5]; Fork-4AP4, 0.2 μM dimer, 1:1) was 1.0 fold, the “fold decrease” value ([5]; Fork-4AP4, 0.8 μM dimer, 4:1) was 1.0 fold and the “fold decrease” value ([5]; Fork-4AP4, 1.6 μM dimer, 8:1) was 1.2 fold. The “fold decrease” value ([6]; Lag-1AP1 (central base), 0.05 μM dimer, 0.25:1) was 1.0 fold, the “fold decrease” value ([6]; Lag-1AP1 (central base), 0.2 μM dimer, 1:1) was 1.0 fold and the “fold decrease” value ([6]; Lag-1AP1 (central base), 0.8 μM dimer, 4:1) was 1.3 fold. The “fold decrease” value ([6]; Lag-1AP1 (central base), 1.6 μM dimer, 8:1) was 2.0 fold, the “2-AP quenching” value ([6]; Lag-1AP1, 4- and 8-fold molar excess) was “quenched” and the “2-AP quenching” value ([6]; Lag-3AP2) was “only very weak quenching”. For the same substance, the “fold decrease” value ([6]; Lag-3AP2, 0.05 μM dimer, 0.25:1) was 1.0 fold, the “fold decrease” value ([6]; Lag-3AP2, 0.2 μM dimer, 1:1) was 1.0 fold and the “fold decrease” value ([6]; Lag-4AP1 (central base), 0.05 μM dimer, 0.25:1) was 1.0 fold. For the same substance, the “fold decrease” value ([6]; Lag-4AP1 (central base), 0.8 μM dimer, 4:1) was 1.3 fold, the “fold decrease” value ([6]; Lag-4AP1 (central base), 1.6 μM dimer, 8:1) was 1.9 fold and the “2-AP quenching” value ([6]; Lag-4AP1 and Lag-4AP2) was “quenched strongly”. For the same substance, the “fold decrease” value ([6]; Lag-4AP2 (central base), 0.05 μM dimer, 0.25:1) was 1.0 fold, the “fold decrease” value ([6]; Lag-4AP2 (central base), 0.8 μM dimer, 4:1) was 1.3 fold and the “fold decrease” value ([6]; Lag-4AP2 (central base), 1.6 μM dimer, 8:1) was 1.6 fold. For the same substance, the “fold decrease” value ([6]; Lag-4AP3, 0.05 μM dimer, 0.25:1) was 1.0 fold, the “fold decrease” value ([6]; Lag-4AP3, 0.2 μM dimer, 1:1) was 1.0 fold and the “fold decrease” value ([6]; Lag-4AP3, 0.8 μM dimer, 4:1) was 1.2 fold. The “fold decrease” value ([6]; Lag-4AP3, 1.6 μM dimer, 8:1) was 1.3 fold, the “2-AP quenching” value ([6]; Lag-4AP3 and Lag-4AP4) was “quenched relatively weakly” and the “fold decrease” value ([6]; Lag-4AP4, 0.05 μM dimer, 0.25:1) was 1.0 fold. For the same substance, the “fold decrease” value ([6]; Lag-4AP4, 0.2 μM dimer, 1:1) was 1.0 fold, the “fold decrease” value ([6]; Lag-4AP4, 1.6 μM dimer, 8:1) was 1.0 fold and the “fold decrease” value ([7]; Lead-1AP1 (central base), 0.05 μM dimer, 0.25:1) was 1.0 fold. The “fold decrease” value ([7]; Lead-1AP1 (central base), 1.6 μM dimer, 8:1) was 1.3 fold, the “fold decrease” value ([7]; Lead-4AP1 (central base), 0.05 μM dimer, 0.25:1) was 1.0 fold and the “fold decrease” value ([7]; Lead-4AP1 (central base), 0.8 μM dimer, 4:1) was 1.3 fold. For the same substance, the “fold decrease” value ([7]; Lead-4AP1 (central base), 1.6 μM dimer, 8:1) was 1.7 fold, the “2-AP quenching” value ([7]; Lead-4AP1, Lead-4AP2 and Lead-4AP3) was “all quenched by the peptide” and the “fold decrease” value ([7]; Lead-4AP2 (central base), 0.05 μM dimer, 0.25:1) was 1.0 fold. For the same substance, the “fold decrease” value ([7]; Lead-4AP2 (central base), 0.8 μM dimer, 4:1) was 1.2 fold, the “fold decrease” value ([7]; Lead-4AP3, 0.05 μM dimer, 0.25:1) was 1.0 fold and the “fold decrease” value ([7]; Lead-4AP3, 0.8 μM dimer, 4:1) was 1.2 fold. The “fold decrease” value ([7]; Lead-4AP4, 0.2 μM dimer, 1:1) was 1.0 fold, the “fold decrease” value ([7]; Lead-4AP4, 1.6 μM dimer, 8:1) was 1.2 fold and the “2-AP quenching” value ([7]; Lead-4AP4 and Lead-1AP1) was “less sensitive”. The “2-AP quenching” value ([8]; 8-fold molar excess of peptide, data not shown) was “no significant quenching”, the “2-AP quenching” value ([8]; 16-fold peptide excess) was “Quenching begins” and the “2-AP quenching” value ([8]; 32-fold excess) was “increases”. For the same substance, the “Fold reduced versus HJ” value (Complete fork) was 4.4, the “Fold reduced versus HJ” value (Lagging strand fork) was 5.5 and the “Fold reduced versus HJ” value (Flayed fork) was 43.9. For the same substance, the “Fold reduced versus HJ” value (Oligo) was 51.1, the “complexes formed when peptide and RecG are added together to HJ” value [9] was “mostly peptide–HJ complexes” and the “binding to free HJ DNA” value (protein-free HJ DNA [10]) was “bind specifically to free HJ DNA”. For the same substance, the “effect of Mg^2+ or spermidine on HJ binding” value (protein-free HJ DNA [10]) was “strongly inhibited”, the “inhibition of unwinding of branched DNA substrates by RecG” value (RecG helicase) was “inhibit unwinding of branched DNA substrates” and the “inhibition of RecG by fork type” value (RecG helicase; fork with only lagging vs only leading strand) was “inhibits RecG most on a fork substrate with only the lagging strand and least on a fork substrate with only the leading strand”. The “inhibition of HJ resolution by RuvABC” value (RuvABC complex) was “inhibit”, the IC50 (RuvABC complex; read-out: IC50, RuvABC) was ~0.05 µM and the “inhibition of D-loop unwinding activity” value (human RAD54 protein) was “inhibit the D-loop unwinding activity”. For the same substance, the “increase in KMnO4 sensitivity of central thymine bases” value [11] was ~2 fold and the “binding to replication forks by band shift” value [12] was “unable to detect binding”.
